Consider ten compounds from ChEMBL document CHEMBL1153444, “Discovery of dual inhibitors targeting both HIV-1 capsid and human cyclophilin A to inhibit the assembly and uncoating of the viral capsid” (Bioorg Med Chem, 2009).

The target in data set [1] is Protease (Human immunodeficiency virus 1) (UniProt Q9YQ12). Description: Inhibition of HIV1 protease assessed as decrease in UV absorbance at 10 uM. Summed up: (§1)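 HIV-1 protease was preincubated with inhibitor (DMSO) for 20 min at room temperature in 0.1 M MES, 0.2 M NaCl, 5 mM EDTA, pH 5.5. The reaction was started with substrate Lys-Ala-Arg-Val-Leu-Phe(NO₂)-Glu-Ala-Met, and hydrolysis was followed as the A280 decrease over 40 min. Inhibition ratio was taken from Ai/A₀, with and without inhibitor.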
Chain of Protease (Human immunodeficiency virus 1) (Q9YQ12 as listed by the source): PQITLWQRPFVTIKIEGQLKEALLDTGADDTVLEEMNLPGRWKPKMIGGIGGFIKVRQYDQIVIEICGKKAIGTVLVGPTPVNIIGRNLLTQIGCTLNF

Data set [2] has as its system Simian immunodeficiency virus. Description: Antiviral activity against SIV in human CEM cells assessed as inhibition of virus-induced cytopathogenicity. In kind it is functional, organism-based, CCRF-CEM. Summed up: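 SIV syncytium assay in CEM174 cells (2 × 10⁵ cells/ml) infected with 100 TCID₅₀ SIV per well alongside serial compound dilutions. Cultures were kept 5 days at 37 °C in humidified 5% CO₂, then giant-cell formation was scored microscopically. EC₅₀ is the concentration protecting cells from SIV cytopathogenicity by 50%.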
On the technique in general: Protection from cytopathic effect is a common read-out in antiviral testing.

Data set [3] can be described thus: Cytotoxicity against human CEM cells. As to conditions: CEM cells (CCRF-CEM), read-out: TC50 (the source's name). It counts as cell-based.
A short description of data set [4]: Therapeutic index, TC50 for human CEM cells to EC50 for SIV. It counts as cell-based, CCRF-CEM.
Data set [5] deals with Structural capsid protein (Human immunodeficiency virus 1) (UniProt Q76129). Description: Binding affinity to HIV1 capsid assessed as assembly rate per minute by ultraviolet spectrophotometry assay. The essentials:
(§2)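 Turbidity was read at 350 nm every 10 s after a short equilibration delay. Assembly rate (mOD/min) was taken from the initial slope of absorbance versus time.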

For data set [6] the target is unchanged. Description: Binding affinity to HIV1 capsid assessed as assembly rate per minute at 0.5:1 drug to protein ratio by ultraviolet spectrophotometry assay. The essentials: as §2
For data set [7] the target is unchanged. Description: Binding affinity to HIV1 capsid assessed as assembly rate per minute at 1:1 drug to protein ratio by ultraviolet spectrophotometry assay. The essentials:
as §2

Data set [8] has the same target. The data set can be described thus: Binding affinity to HIV1 capsid assessed as assembly rate per minute at 2:1 drug to protein ratio by ultraviolet spectrophotometry assay. Summed up:
as §2

Data set [9] addresses T1, Peptidyl-prolyl cis-trans isomerase A (Homo sapiens, UniProt P62937). The data set can be described thus: Binding affinity to human cyclophilin A by intrinsic tryptophan fluorescence titration assay. Conditions: read-out: Kd. Summed up: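 CypA intrinsic tryptophan fluorescence titration in 20 mM Tris–HCl, 100 mM NaCl, pH 7.4, at 25 °C, with compounds from 10 mM DMSO stocks. Excitation was 280 nm and emission was read at 340 nm. Kd was obtained by fitting intensity against final compound concentration to F₀/F = 1 + Ka·C.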

Data set [10] concerns the target T1, Peptidyl-prolyl cis-trans isomerase A. The data set can be described thus: Inhibition of human cyclophilin A at 6 degC. The essentials: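 PPIase assay at 6 °C in 50 mM HEPES, 100 mM NaCl, using Suc-AAPF-pNA substrate (3 mM stock in THF with 480 mM LiCl). A390 was recorded for 20 s after about a 6 s mixing delay. Cis–trans rate constants came from nonlinear least-squares fits to an integrated first-order equation, and IC₅₀ was calculated from these.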

The target in data set [11] is Protease (Human immunodeficiency virus 1) (UniProt Q9YQ12). The data set can be described thus: Inhibition of HIV1 protease. Summed up: as §1
The target in data set [12] is Human immunodeficiency virus type 1 integrase (Human immunodeficiency virus 1) (UniProt Q7ZJM1). Description: Inhibition of HIV1 integrase at 20 uM. On the set-up: scale not given: the % may be the effect or the level left. The essentials:
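Recombinant HIV-1 integrase (E. coli) was preincubated with compound for 30 min. It was then incubated for 30 min at 37 °C on plate-immobilized donor duplex in Tris–HCl pH 7.8, 25 mM NaCl, 7.5 mM MgCl₂, 5 mM β-mercaptoethanol and BSA. Biotinylated target duplex was added for 1 h at 37 °C. Integration products were detected by pNPP phosphatase read-out at A405, and inhibition was taken as the decrease in final absorbance.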

Data set [13] concerns the target Protease (Human immunodeficiency virus 1) (UniProt Q9YQ12). Description: Inhibition of HIV1 protease assessed as decrease in UV absorbance. Conditions: concentration not given here. Summed up: as §1
For data set [14], the system named is Simian immunodeficiency virus. The data set can be described thus: Antiviral activity against SIV in human CEM cells assessed as inhibition of virus-induced cytopathogenicity at 10 uM. In kind it is functional, CCRF-CEM. Also noted: scale not given: the % may be the effect or the level left.
Setting [15] is: Simian immunodeficiency virus, CCRF-CEM, read-out: EC50.

Active and inactive are the calls of the source. The rule behind the calls is not given here.

Chain of Human immunodeficiency virus type 1 integrase (Human immunodeficiency virus 1) (Q7ZJM1 as listed by the source): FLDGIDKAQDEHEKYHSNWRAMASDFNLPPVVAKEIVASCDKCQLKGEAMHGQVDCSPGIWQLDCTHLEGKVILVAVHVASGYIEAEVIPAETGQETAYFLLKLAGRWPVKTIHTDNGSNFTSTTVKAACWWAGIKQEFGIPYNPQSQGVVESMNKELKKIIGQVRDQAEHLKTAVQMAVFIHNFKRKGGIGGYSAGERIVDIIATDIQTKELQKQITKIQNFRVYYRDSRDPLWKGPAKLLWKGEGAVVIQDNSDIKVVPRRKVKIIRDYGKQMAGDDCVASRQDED
Chain of Structural capsid protein (Human immunodeficiency virus 1) (Q76129 as listed by the source): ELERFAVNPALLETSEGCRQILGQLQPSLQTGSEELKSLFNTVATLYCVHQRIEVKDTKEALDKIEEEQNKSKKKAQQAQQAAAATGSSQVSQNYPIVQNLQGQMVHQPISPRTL
T1 sequence (P62937 whole entry): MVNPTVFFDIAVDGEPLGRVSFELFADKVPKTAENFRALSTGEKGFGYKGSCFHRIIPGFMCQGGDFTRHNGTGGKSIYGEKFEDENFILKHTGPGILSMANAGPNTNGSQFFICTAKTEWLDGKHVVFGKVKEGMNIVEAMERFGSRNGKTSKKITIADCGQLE

Regarding `CC(C)(C)NC(=O)[C@@H]1CN(Cc2cccnc2)CCN1C[C@@H](O)C[C@@H](Cc1ccccc1)C(=O)N[C@H]1c2ccccc2C[C@H]1O`, in data set [1], the inhibition (as a rule, how much of the control response was suppressed) is > 90%.

With `Cc1cc(NS(=O)(=O)c2ccc(NC(=S)Nc3cccc(Cl)c3)cc2)no1`, in data set [2] (setting [15]), the EC50 (in general, the concentration needed to bring the measured effect to its halfway point) amounted to 1 µM. Moreover, the CC50 in [3] was 91.9 µM. Moreover, in [4], the selectivity ratio was found to be 92. For the same compound, the Activity (milli optical density/minute) came out at 15.8 in data set [5], 43.2 in data set [6], 38.4 in [7] and 11.4 in [8]. Further, in data set [9], the Kd (usually the concentration at which binding is half-saturated) came to 79.6 µM. Further, in data set [10], the midpoint of inhibition, the IC50, lay at 0.33 µM.

On to `Cc1cc(NS(=O)(=O)c2ccc(NC(=S)Nc3ccc(Cl)cc3)cc2)no1`, for which the EC50 in data set [2] (setting [15]) is 4.1 µM. Further, the CC50 in data set [3] was found to be 37.8 µM. In addition, the selectivity ratio in [4] came out at 9. Moreover, the Activity (milli optical density/minute) in data set [5] amounted to 29; in data set [6] it was 52.2; in [7], 42; in [8], 19.4. In data set [9], the Kd is 107 µM. Further, the IC50 (as a rule, the concentration needed to halve the response being measured) in data set [10] stood at 0.69 µM.

Consider `O=S(=O)(Nc1nccs1)c1ccc(NC(=S)Nc2ccc(Cl)cc2)cc1`, for which the EC50 in data set [2] (setting [15]) was 5.7 µM. Further, the CC50 in [3] came out at 19.1 µM. For the same compound, the selectivity ratio in data set [4] was determined as 3. Also, in data set [5], the Activity (milli optical density/minute) turned out to be 52.5. In addition, the Kd in data set [9] was determined as 51 µM. Besides, inhibition in [10] was half-maximal at 0.13 µM (IC50). The outcome in [11] was inactive. The Activity in data set [12] is < 20%.

With `Cc1cc(NS(=O)(=O)c2ccc(NC(=S)Nc3ccc(C)c(Cl)c3)cc2)no1`, the EC50 in [2] (setting [15]) was determined as 0.6 µM. Also, in [3], the CC50 came to 74.4 µM. In addition, the selectivity ratio in data set [4] turned out to be 127. The Activity (milli optical density/minute) in data set [5] amounted to 36.4. Further, the Kd in data set [9] is 55.8 µM. This compound also showed an IC50 in data set [10] of 0.65 µM. In data set [13], the inhibition was < 5%.

With `Cc1ccc(NC(=S)Nc2ccc3c(c2)C(=O)OC3)cc1Cl`, the EC50 in [2] (setting [15]) is 4.6 µM. The CC50 in data set [3] was determined as 18.7 µM. For the same compound, in data set [4], the selectivity ratio turned out to be 4. Besides, the Activity (milli optical density/minute) in data set [5] stood at 19.6. Moreover, the Kd in [9] came to 96.6 µM. Moreover, the IC50 in [10] was 0.59 µM. For the same compound, the result in data set [11] was inactive. In data set [12], the Activity was < 20%.

`Cc1ccc(NC(=S)Nc2ccc(C)c([N+](=O)[O-])c2)cc1Cl`: the EC50 in data set [2] (setting [15]) was 3.1 µM. For the same compound, in [3], the CC50 is 38.8 µM. In [4], the selectivity ratio came to 12. Moreover, the Activity (milli optical density/minute) in data set [5] worked out at 60. Further, in [9], the Kd is 88.9 µM. The compound also returned a half-inhibitory concentration (IC50) in data set [10] of 0.46 µM. The outcome in [11] was inactive. Also, in data set [12], the Activity is < 20%.

As to `C/C=C/C[C@@H](C)[C@@H](O)[C@H]1C(=O)N[C@@H](CC)C(=O)N(C)CC(=O)N(C)[C@@H](CC(C)C)C(=O)N[C@@H](C(C)C)C(=O)N(C)[C@@H](CC(C)C)C(=O)N[C@@H](C)C(=O)N[C@H](C)C(=O)N(C)[C@@H](CC(C)C)C(=O)N(C)[C@@H](CC(C)C)C(=O)N(C)[C@@H](C(C)C)C(=O)N1C` [CYCLOSPORINE], the EC50 result in [2] (ccrf-cem) is “Not Active”. Also, the Activity in data set [14] is <10%.

`O=C1OCc2ccc(NC(=S)Nc3cccc(Cl)c3)cc21`: in data set [2] (setting [15]), the EC50 is 4.2 µM. In addition, in [3], the CC50 amounted to 86 µM. In data set [4], the selectivity ratio is 20. Besides, the Activity (milli optical density/minute) in [5] is 49.2. Also, the Kd in data set [9] came to 133 µM. In addition, the result in [11] was inactive. The Activity in data set [12] is < 20%. For the same compound, in data set [13], the inhibition is < 5%.

Turning to `Cc1cc(NS(=O)(=O)c2ccc(NC(=S)Nc3ccccc3C)cc2)no1`, the EC50 in data set [2] (setting [15]) was 6.2 µM. Further, in [3], the CC50 was found to be 48.4 µM. In addition, the selectivity ratio in [4] amounted to 8. Besides, in data set [5], the Activity (milli optical density/minute) is 64.8. Also, in [9], the Kd stood at 116 µM. The IC50 in data set [10] turned out to be 0.6 µM.
